Type in all cases: functional
Test [1] concerns Pseudomonas aeruginosa. Description: Antibacterial activity against Pseudomonas aeruginosa PAO1 CDS13 harboring pSW1 by broth microdilution method. The method in brief: (§1)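 Broth microdilution following standard CLSI guidelines. P. aeruginosa strains were routinely cultured at 37°C in Mueller-Hinton or Luria broth. Where plasmids required selection, media carried gentamicin or tetracycline (100 μg/ml) or carbenicillin (100 μg/ml).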
Background: Dilution methods test growth across graded concentrations, often in twofold steps.

Test [2] has as its system Pseudomonas aeruginosa. Briefly: Antibacterial activity against Pseudomonas aeruginosa PAO1 CDS22 harboring pRC5 by broth microdilution method. In short, it runs like this:
as §1

Test [3] relates to Pseudomonas aeruginosa. Briefly: Antibacterial activity against Pseudomonas aeruginosa PAO1 CDS1 expressing 14-bp deleted nfxB at base 92 by broth microdilution method. In short, it runs like this: (§2)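 Broth microdilution MICs run per standard CLSI guidelines; P. aeruginosa strains routinely grown at 37°C in Mueller-Hinton or Luria medium.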
Test [4] deals with Pseudomonas aeruginosa. Briefly: Antibacterial activity against Pseudomonas aeruginosa PAO1 CDS13 expressing mexAB-oprM fmt C127T, R43C mutant by broth microdilution method. In short, it runs like this: as §1
The subject of test [5] is Pseudomonas aeruginosa. Description: Antibacterial activity against Pseudomonas aeruginosa PAO1 CDR1 expressing fmt::aacC1 by broth microdilution method. In short, it runs like this:
as §2

Test [6] has as its system Pseudomonas aeruginosa. Description: Antibacterial activity against Pseudomonas aeruginosa PAO1 NB52022 expressing mexX by broth microdilution method. The method in brief:
as §1

The test system of test [7] is Pseudomonas aeruginosa. Briefly: Antibacterial activity against Pseudomonas aeruginosa PAO1 CDS28 harboring pSW1 by broth microdilution method. The method in brief:
as §1

Test [8] deals with Pseudomonas aeruginosa. Briefly: Induction of oprM (PA0427) gene expression in wild type Pseudomonas aeruginosa PAO1 NB52019 at 12 ug/ml relative to control. In short, it runs like this: (§3)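 Duplicate P. aeruginosa NB52019 cultures were diluted 1:100 from overnight into 30 ml Luria broth with or without 12 μg/ml drug, shaken at 180 rpm at 37°C to OD600 0.8, and harvested at 15,000 × g for 10 min. Total RNA was purified with a 40-min on-column DNase I step for transcriptional profiling, and treated cultures were compared with untreated ones.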

The subject of test [9] is Pseudomonas aeruginosa. Briefly: Induction of […] (PA5471) gene expression in wild type Pseudomonas aeruginosa PAO1 NB52019 at 12 ug/ml relative to control. The method in brief: as §3
The subject of test [10] is Pseudomonas aeruginosa. Description: Induction of mexZ (PA2020) gene expression in wild type Pseudomonas aeruginosa PAO1 NB52019 at 12 ug/ml relative to control. The method in brief: as §3
Test [11] relates to Pseudomonas aeruginosa. Description: Antibacterial activity against Pseudomonas aeruginosa PAO1 NB52021 expressing mexB by broth microdilution method. In short, it runs like this:
as §2

Test [12] deals with Pseudomonas aeruginosa. Briefly: Antibacterial activity against Pseudomonas aeruginosa PAO1 CDS30 harboring pRC5 by broth microdilution method. The method in brief: as §1
Test [13] deals with Pseudomonas aeruginosa. Briefly: Antibacterial activity against Pseudomonas aeruginosa PAO1 CDS22 expressing mexAB-oprM folD A424C, T142P mutant by broth microdilution method. The method in brief: as §1
For test [14], the system named is Pseudomonas aeruginosa. Briefly: Induction of mexY (PA2018) gene expression in wild type Pseudomonas aeruginosa PAO1 NB52019 at 12 ug/ml relative to control. In short, it runs like this:
as §3

For test [15], the system named is Pseudomonas aeruginosa. Description: Antibacterial activity against Pseudomonas aeruginosa PAO1 NB52020 expressing mexAB-oprM by broth microdilution method. In short, it runs like this: as §1
Test [16] concerns Pseudomonas aeruginosa. Briefly: Antibacterial activity against Pseudomonas aeruginosa PAO1 CDS28 expressing 16-bp deleted fmt at position 833 by broth microdilution method. The method in brief:
as §2

For test [17], the system named is Pseudomonas aeruginosa. Briefly: Antibacterial activity against wild type Pseudomonas aeruginosa PAO1 NB52019 by broth microdilution method. The method in brief:
as §1

Test [18] relates to Pseudomonas aeruginosa. Description: Antibacterial activity against Pseudomonas aeruginosa PAO1 NB52023 expressing mexB and mexX by broth microdilution method. In short, it runs like this: as §2
Test [19] relates to Pseudomonas aeruginosa. Briefly: Antibacterial activity against Pseudomonas aeruginosa PAO1 CDR2 expressing mexAB-oprM and fmt::aacC1 by broth microdilution method. In short, it runs like this: as §2
In test [20] the test system is Pseudomonas aeruginosa. Description: Antibacterial activity against Pseudomonas aeruginosa PAO1 CDS30 expressing folD G493T, V165R mutant by broth microdilution method. In short, it runs like this: as §1
In test [21] the test system is Pseudomonas aeruginosa. Briefly: Induction of mexX (PA2019) gene expression in wild type Pseudomonas aeruginosa PAO1 NB52019 at 12 ug/ml relative to control. In short, it runs like this:
as §3

Test [22] deals with Pseudomonas aeruginosa. Description: Antibacterial activity against Pseudomonas aeruginosa PAO1 CDS6 expressing nfxB A115C, T39P mutant by broth microdilution method. The method in brief:
as §1

In brackets after ≈: the same amount, converted by molar mass.

As a reminder, the MIC is the lowest concentration that inhibits growth of the organism. A lower MIC goes with a more susceptible organism. Turning to `CCCC[C@H](CN(O)C=O)C(=O)N1CCC[C@H]1C(=O)Nc1ccc(F)c[n+]1[O-]`, the MIC is 4 µg/mL (≈ 10.1 µM) in test [1]; 4 µg/mL (≈ 10.1 µM) in test [2]; greater than 128 µg/mL in test [3]; greater than 128 µg/mL in test [4]; greater than 1020 µg/mL in test [5]; 128 µg/mL (≈ 323 µM) in test [6]. In addition, the MIC is 128 µg/mL (≈ 323 µM) in [7]; 64 µg/mL (≈ 161 µM) in test [11]; 128 µg/mL (≈ 323 µM) in [12]; greater than 128 µg/mL in [13]; 4 µg/mL (≈ 10.1 µM) in test [15]; greater than 1020 µg/mL in test [16]. The MIC is 128 µg/mL (≈ 323 µM) in [17]; 8 µg/mL (≈ 20.2 µM) in test [18]; greater than 1020 µg/mL in test [19]; greater than 1020 µg/mL in test [20]; greater than 128 µg/mL in test [22]. Besides, the “fold change (FC)” value in [8] was found to be 0.78; in test [9] it was 3.1; in test [10] it was 4.8; in test [14] it was 11.7; in test [21] it was 11.3.

Source of the values: ChEMBL document CHEMBL1649288, “Fmt bypass in Pseudomonas aeruginosa causes induction of MexXY efflux pump expression” (2009).
